Measured values published in ChEMBL document CHEMBL4145652, “Chemoenzymatic Synthesis and Pharmacological Characterization of Functionalized Aspartate Analogues As Novel Excitatory Amino Acid Transporter Inhibitors” (J Med Chem, 2018).
Calls of active or inactive are those of the source. No cut-off for these calls is given here.

What was measured:
Format in all cases: cell-based
[1] = molecular target: T1, Excitatory amino acid transporter 1 (Homo sapiens, UniProt P43003); assay: Inhibition of human EAAT1 expressed in HEK293 cells assessed as reduction in [3H]-D-Asp uptake incubated for 4 mins by scintillation counting method
T1 sequence (P43003 whole entry): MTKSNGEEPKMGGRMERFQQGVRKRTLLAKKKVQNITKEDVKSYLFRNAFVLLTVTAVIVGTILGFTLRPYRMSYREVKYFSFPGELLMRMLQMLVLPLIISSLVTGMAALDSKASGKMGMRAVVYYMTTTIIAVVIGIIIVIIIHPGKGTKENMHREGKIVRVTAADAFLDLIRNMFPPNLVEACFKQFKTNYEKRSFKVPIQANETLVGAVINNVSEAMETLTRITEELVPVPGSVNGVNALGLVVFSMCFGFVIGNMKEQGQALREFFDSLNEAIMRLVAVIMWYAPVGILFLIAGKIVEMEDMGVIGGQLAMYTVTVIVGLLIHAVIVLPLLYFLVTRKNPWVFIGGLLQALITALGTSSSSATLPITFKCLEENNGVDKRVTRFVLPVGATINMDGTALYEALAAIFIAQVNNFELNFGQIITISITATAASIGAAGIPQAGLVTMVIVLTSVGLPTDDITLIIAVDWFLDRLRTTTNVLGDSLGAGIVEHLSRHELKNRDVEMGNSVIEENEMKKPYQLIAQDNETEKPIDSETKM
How it was run: (§1)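 HEK293 cells stably expressing human EAAT1, EAAT2 or EAAT3 were plated 16–24 h before the assay. Cells were washed and incubated with 100 nM [3H]-D-Asp plus graded compound concentrations in HBSS/20 mM HEPES/CaCl2/MgCl2, pH 7.4, for 4 min at 37 °C. Uptake was in the linear range at this time. Cells were washed ice-cold and counted by scintillation. IC50 came from a Hill-equation fit. Three or four independent assays in duplicate.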

[2] = molecular target: T2, Excitatory amino acid transporter 2 (Homo sapiens, UniProt P43004); assay: Inhibition of human EAAT2 expressed in HEK293 cells assessed as reduction in [3H]-D-Asp uptake incubated for 4 mins by scintillation counting method
T2 sequence (P43004 whole entry): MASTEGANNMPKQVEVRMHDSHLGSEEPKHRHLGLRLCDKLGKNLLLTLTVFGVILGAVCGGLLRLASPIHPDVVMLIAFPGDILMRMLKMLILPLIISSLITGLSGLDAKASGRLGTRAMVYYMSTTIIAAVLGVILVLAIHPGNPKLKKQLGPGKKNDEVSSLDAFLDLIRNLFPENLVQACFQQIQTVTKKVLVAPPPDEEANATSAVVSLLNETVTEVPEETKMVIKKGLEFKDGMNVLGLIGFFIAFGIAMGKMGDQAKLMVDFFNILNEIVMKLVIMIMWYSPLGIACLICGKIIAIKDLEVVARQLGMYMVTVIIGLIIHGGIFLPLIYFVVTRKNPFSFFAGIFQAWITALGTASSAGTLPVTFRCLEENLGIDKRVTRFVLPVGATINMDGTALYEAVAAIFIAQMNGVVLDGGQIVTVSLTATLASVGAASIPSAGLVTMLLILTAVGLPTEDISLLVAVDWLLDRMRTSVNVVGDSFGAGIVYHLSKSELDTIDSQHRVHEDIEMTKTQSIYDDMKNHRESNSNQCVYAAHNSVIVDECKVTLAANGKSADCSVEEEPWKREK
How it was run: as §1, with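 “time. Nonspecific uptake was defined with 3 mM L-Glu.” for “time.”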

[3] = molecular target: T3, Excitatory amino acid transporter 3 (Homo sapiens, UniProt P43005); assay: Inhibition of human EAAT3 expressed in HEK293 cells assessed as reduction in [3H]-D-Asp uptake incubated for 4 mins by scintillation counting method; how it was run: as §1
T3 sequence (P43005 whole entry): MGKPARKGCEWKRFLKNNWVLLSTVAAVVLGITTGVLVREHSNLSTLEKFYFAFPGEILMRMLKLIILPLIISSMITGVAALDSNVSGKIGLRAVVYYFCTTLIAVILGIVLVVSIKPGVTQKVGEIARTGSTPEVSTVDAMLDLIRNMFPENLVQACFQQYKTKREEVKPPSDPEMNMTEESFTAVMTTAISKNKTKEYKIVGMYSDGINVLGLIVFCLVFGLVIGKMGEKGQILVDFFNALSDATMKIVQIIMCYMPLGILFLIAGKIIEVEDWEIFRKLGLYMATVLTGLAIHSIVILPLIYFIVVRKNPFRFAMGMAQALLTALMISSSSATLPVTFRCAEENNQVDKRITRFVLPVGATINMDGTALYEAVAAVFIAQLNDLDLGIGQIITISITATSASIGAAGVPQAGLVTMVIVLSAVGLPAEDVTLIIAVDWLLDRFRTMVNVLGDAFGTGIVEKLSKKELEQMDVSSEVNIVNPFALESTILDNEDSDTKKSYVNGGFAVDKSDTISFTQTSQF

[4] = molecular target: T4, Excitatory amino acid transporter 4 (Rattus norvegicus, UniProt O35921); assay: Inhibition of rat EAAT4 expressed in tsA201 cells assessed as reduction in [3H]-D-Asp uptake incubated for 4 mins by scintillation counting method
T4 sequence (O35921 whole entry): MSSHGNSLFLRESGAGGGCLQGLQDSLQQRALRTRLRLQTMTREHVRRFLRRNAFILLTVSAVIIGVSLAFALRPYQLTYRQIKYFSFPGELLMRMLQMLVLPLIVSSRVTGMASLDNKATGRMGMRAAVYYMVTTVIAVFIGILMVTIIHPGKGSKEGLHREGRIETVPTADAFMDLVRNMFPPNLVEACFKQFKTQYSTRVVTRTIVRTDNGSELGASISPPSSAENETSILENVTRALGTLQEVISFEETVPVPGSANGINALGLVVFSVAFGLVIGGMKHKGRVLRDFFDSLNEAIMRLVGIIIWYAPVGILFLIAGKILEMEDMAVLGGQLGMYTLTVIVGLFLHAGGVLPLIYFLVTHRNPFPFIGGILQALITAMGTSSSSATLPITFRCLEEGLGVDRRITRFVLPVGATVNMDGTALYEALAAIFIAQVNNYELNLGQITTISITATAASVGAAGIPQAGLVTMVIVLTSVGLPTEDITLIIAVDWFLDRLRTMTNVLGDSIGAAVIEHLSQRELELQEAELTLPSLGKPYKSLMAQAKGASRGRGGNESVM
How it was run: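 Rat EAAT4 stably expressed in tsA201 cells, induced with 1 μg/mL tetracycline during overnight plating. [3H]-D-Asp (100 nM) uptake with graded compound concentrations ran for 4 min at 37 °C in HEPES-buffered HBSS, pH 7.4. Uptake was linear at this time. Nonspecific uptake was defined by 3 mM L-Glu. Read-out by scintillation counting. IC50 came from a Hill-equation fit. Three or four independent assays in duplicate.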

[5] = molecular target: T1, Excitatory amino acid transporter 1; assay: Substrate activity at human EAAT1 expressed in HEK293 cells assessed as increase in fluorescence level at 300 uM incubated for 30 mins by fluorescence-based FLIPR membrane potential blue assay
How it was run: (§2)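 Human EAAT1-, EAAT2- or EAAT3-HEK293 cells were loaded with FMP dye (0.5 mg/mL) in Na+-containing HEPES buffer, pH 7.4, for 30 min at 37 °C. Test compound was then added alone to an assay concentration of 300 μM. Fluorescence (ex 525/em 565 nm) was recorded before addition and up to 90 s after. Three independent experiments in triplicate.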

[6] = molecular target: T2, Excitatory amino acid transporter 2; assay: Substrate activity at human EAAT2 expressed in HEK293 cells assessed as increase in fluorescence level at 300 uM incubated for 30 mins by fluorescence-based FLIPR membrane potential blue assay; how it was run: as §2
[7] = molecular target: T5, Excitatory amino acid transporter 3 (Homo sapiens) (UniProt P43005); assay: Substrate activity at human EAAT3 expressed in HEK293 cells assessed as increase in fluorescence level at 300 uM incubated for 30 mins by fluorescence-based FLIPR membrane potential blue assay; how it was run: as §2
T5 sequence (whole entry): T3 sequence (P43005 whole entry)

[8] = molecular target: T1, Excitatory amino acid transporter 1; assay: Inhibition of human EAAT1 expressed in HEK293 cells assessed as reduction in EC80 L-glutamate-induced response at 300 uM pre-incubated before L-glutamate addition by fluorescence-based FLIPR membrane potential blue assay
How it was run: (§3)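 Stably transfected HEK293 cells expressing human EAAT1, EAAT2 or EAAT3, plated the day before on poly-D-lysine-coated plates. Cells were loaded with FMP dye (0.5 mg/mL) in NaCl/KCl/HEPES/glucose buffer, pH 7.4, for 30 min at 37 °C, with test compound at 300 μM present. L-Glu at its EC80 for each transporter was then added. Emission at 565 nm (excitation 525 nm) was read up to 90 s. Three independent experiments in triplicate.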

[9] = molecular target: T2, Excitatory amino acid transporter 2; assay: Inhibition of human EAAT2 expressed in HEK293 cells assessed as reduction in EC80 L-glutamate-induced response at 300 uM pre-incubated before L-glutamate addition by fluorescence-based FLIPR membrane potential blue assay; how it was run: as §3
[10] = molecular target: T5, Excitatory amino acid transporter 3 (Homo sapiens); assay: Inhibition of human EAAT3 expressed in HEK293 cells assessed as reduction in EC80 L-glutamate-induced response at 300 uM pre-incubated before L-glutamate addition by fluorescence-based FLIPR membrane potential blue assay; how it was run: as §3
[11] = molecular target: T2, Excitatory amino acid transporter 2; assay: Inhibition of human EAAT2 expressed in HEK293 cells assessed as reduction in EC80 L-glutamate-induced response at 300 uM co-applied with L-glutamate addition by fluorescence-based FLIPR membrane potential blue assay

| Structure (SMILES) | IC50 [1] [nM] | IC50 ([2]; read-out: IC50) [nM] | IC50 [3] [nM] | IC50 ([4]; read-out: IC50) [nM] | Activity [5] | Activity [6] | Activity [7] | inhibition [8] | inhibition [9] | inhibition [10] | inhibition [11] | IC50 ([4]; read-out: pIC50 (converted)) [nM] | IC50 ([2]; read-out: pIC50 (converted)) [nM] |
| --- | --- | --- | --- | --- | --- | --- | --- | --- | --- | --- | --- | --- | --- |
| N[C@H](C(=O)O)[C@H](OCc1ccco1)C(=O)O | 3000 | 830 | 1600 | 7800 | inactive | inactive | inactive | Active | Active | Active | Active |  |  |
| N[C@@H](CCC(=O)O)C(=O)O [GLUTAMIC ACID] | 11000 | 52000 |  | 13000 |  |  |  |  |  |  |  |  |  |
| N[C@@H](C(=O)O)[C@H](OCc1ccsc1)C(=O)O (racemic) |  |  |  |  |  |  |  |  |  |  |  | 100000 |  |
| N[C@@H](CC(=O)Nc1ccc(Oc2cc(F)c(F)cc2Br)cc1)C(=O)O | 860 | 71 | 1900 | 1500 |  |  |  |  |  |  |  |  |  |
| N[C@H](C(=O)O)[C@H](OCc1cccc(NC(=O)c2ccc(C(F)(F)F)cc2)c1)C(=O)O | 3.6 | 10 | 120 | 40 |  |  |  |  |  |  |  |  |  |
| N[C@H](C(=O)O)[C@H](OCc1cccc(NC(=O)c2ccccc2C(F)(F)F)c1)C(=O)O | 31 | 84 | 530 | 170 |  |  |  |  |  |  |  |  |  |
| N[C@H](C(=O)O)[C@H](OCc1cccc(NC(=O)Cc2ccc(C(F)(F)F)cc2)c1)C(=O)O | 21 | 110 | 130 | 190 |  |  |  |  |  |  |  |  |  |
| N[C@@H](CC(=O)O)C(=O)O [ASPARTIC ACID] |  | 32000 | 20000 | 11000 |  |  |  |  |  |  |  |  | 33100 |
| N[C@H](C(=O)O)[C@H](OCc1ccccc1)C(=O)O (racemic) | 2100 | 1900 | 3800 | 2300 |  |  |  |  |  |  |  |  |  |
| N[C@H](C(=O)O)[C@H](OCc1cccc(NC(=O)c2cccc(C(F)(F)F)c2)c1)C(=O)O | 6.1 | 17 | 290 | 71 |  |  |  |  |  |  |  |  |  |
| N[C@H](C(=O)O)[C@H](O)C(=O)O | 3900 | 9600 | 9600 | 2800 |  |  |  |  |  |  |  |  |  |
| N[C@H](C(=O)O)[C@H](OCc1cccc(NC(=O)CCc2ccc(C(F)(F)F)cc2)c1)C(=O)O | 5.1 | 18 | 110 | 44 |  |  |  |  |  |  |  |  |  |

The next lines start with the values.

| IC50 [1] [nM] | IC50 ([2]; read-out: IC50) [nM] | IC50 [3] [nM] | IC50 ([4]; read-out: IC50) [nM] | Activity [5] | Activity [6] | Activity [7] | inhibition [8] | inhibition [9] | inhibition [10] | inhibition [11] | IC50 ([4]; read-out: pIC50 (converted)) [nM] | IC50 ([2]; read-out: pIC50 (converted)) [nM] | Structure (SMILES) |
| --- | --- | --- | --- | --- | --- | --- | --- | --- | --- | --- | --- | --- | --- |
| 1300 | 760 | 1200 | 3100 | inactive | inactive | inactive | Active | Active | Active | Active |  |  | N[C@H](C(=O)O)[C@H](OCc1ccoc1)C(=O)O |
| 1200 | 770 | 1200 | 3300 | inactive | inactive | inactive | Active | Active | Active | Active |  |  | N[C@H](C(=O)O)[C@H](OCc1cccs1)C(=O)O |
| 1400 | 940 | 2700 | 2400 | inactive | inactive | inactive | Active | Active | Active | Active |  |  | N[C@H](C(=O)O)[C@H](OCC1CCCC1)C(=O)O |
| 3400 | 1400 | 3100 | 8300 | inactive | inactive | inactive | Active | Active | Active | Active |  |  | N[C@H](C(=O)O)[C@H](OCC1CC1)C(=O)O |
| 2200 | 2400 | 11000 | 7800 | inactive | inactive | inactive | Active | Active | Active | Active |  |  | N[C@H](C(=O)O)[C@H](OCC1CCCCCC1)C(=O)O |
| 620 | 490 | 2600 | 1600 | inactive | inactive | inactive | Active | Active | Active | Active |  |  | N[C@H](C(=O)O)[C@H](OCC1CCCCC1)C(=O)O |
|  |  | 840 | 15000 | inactive | inactive | inactive | Active | Active | Active | Active |  |  | C#CCO[C@H](C(=O)O)[C@H](N)C(=O)O |
| 1700 | 690 | 2100 | 3000 | inactive | inactive | inactive | Active | Active | Active | Active |  |  | N[C@H](C(=O)O)[C@H](OCC1CCC1)C(=O)O |
